In ChEMBL document CHEMBL1136527, “Antifungal activity of a Candida albicans GGTase I inhibitor-alanine conjugate. Inhibition of Rho1p prenylation in C. albicans” (Bioorg Med Chem Lett, 2003):
Values after ≈ are worked out from the molar mass of the structure shown.

Assays:
Candida albicans [1] = test: Inhibitory of Candida albicans; assay type: functional
How it was run: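 MIC against C. albicans SC5314 in YNBGlc medium: yeast nitrogen base without amino acids, supplemented with histidine, methionine, tryptophan, glutamine and 2% glucose.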

Candida albicans [2] = test: Inhibition of Candida albicans after addition of amino acids at 1 mM; assay type: functional
How it was run: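 MIC against C. albicans SC5314 in YNBGlc medium (YNB without amino acids plus histidine, methionine, tryptophan, glutamine, 2% glucose), further supplemented with an amino acid mixture at 1mM final, to compete for permease uptake.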

Candida albicans [3] = test: Fungicidal activity against Candida albicans; assay type: functional
[4] = molecular target: Protein farnesyltransferase (Candida albicans); test: Inhibition of Candida albicans Farnesyltransferase
[5] = molecular target: Geranylgeranyl transferase type I (Candida albicans); test: Inhibition of Candida albicans Geranylgeranyl transferase type I

MIC (Candida albicans [1]) [µg/mL]	MIC (Candida albicans [2]) [µg/mL]	IC50 [4] [µM]	IC50 [5] [µM]	SMILES	MFC (Candida albicans [3]) [µg/mL]
1 (≈ 2.03 µM)	> 64	3	0.01	CC(C)C[C@H](NC(=O)C1(c2ccccc2)CCN(C(=O)[C@@H](N)CS)CC1)C(=O)N[C@@H](C)C(=O)O	2 (≈ 4.06 µM)
> 128			0.005	COC(=O)[C@H](CC(C)C)NC(=O)C1(c2ccccc2)CCN(C(=O)[C@@H](N)CS)CC1	> 128
> 128		0.2	< 0.005	CC(C)C[C@H](NC(=O)C1(c2ccccc2)CCN(C(=O)[C@@H](N)CS)CC1)C(=O)O	> 128
